According to ChEMBL document CHEMBL1144420 (J Med Chem, 2005):

Tests used:
[1] = target: T1, Sodium-dependent dopamine transporter (Rattus norvegicus, UniProt P23977); experiment: Inhibition of [3H]dopamine uptake into rat striatal synaptosomes; assay type: functional, subcellular, Brain
Procedure, shortened: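 [3H]Dopamine uptake run at 33 °C, in a buffer whose ion concentrations differ from those of the binding assays.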

[2] = target: T1, Sodium-dependent dopamine transporter; experiment: Displacement of [3H]WIN-35428 from Dopamine transporter of rat caudate putamen; assay type: tissue-based
Procedure, shortened: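 Radioligand displacement binding to brain DAT, incubated at 0 °C.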

[3] = target: Sodium-dependent serotonin transporter (Rattus norvegicus, UniProt P31652); experiment: Displacement of [3H]paroxetine from Serotonin transporter of rat caudate putamen; assay type: tissue-based
Sodium-dependent serotonin transporter, sequence (P31652 whole entry): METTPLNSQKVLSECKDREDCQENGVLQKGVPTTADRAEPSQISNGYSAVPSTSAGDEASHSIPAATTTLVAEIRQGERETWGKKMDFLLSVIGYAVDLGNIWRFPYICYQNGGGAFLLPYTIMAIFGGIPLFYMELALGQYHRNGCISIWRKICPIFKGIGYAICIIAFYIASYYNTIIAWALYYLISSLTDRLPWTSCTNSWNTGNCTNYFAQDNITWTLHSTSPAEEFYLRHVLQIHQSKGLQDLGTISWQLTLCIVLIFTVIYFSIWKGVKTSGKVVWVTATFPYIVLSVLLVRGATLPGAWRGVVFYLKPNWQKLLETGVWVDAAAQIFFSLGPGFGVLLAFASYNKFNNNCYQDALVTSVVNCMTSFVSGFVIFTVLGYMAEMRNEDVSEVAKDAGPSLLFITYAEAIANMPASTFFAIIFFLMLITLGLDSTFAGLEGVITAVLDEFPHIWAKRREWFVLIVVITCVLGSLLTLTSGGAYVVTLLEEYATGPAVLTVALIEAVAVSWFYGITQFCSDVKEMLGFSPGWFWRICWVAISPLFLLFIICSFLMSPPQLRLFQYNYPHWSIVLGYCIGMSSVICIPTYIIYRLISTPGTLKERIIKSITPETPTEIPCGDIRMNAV

T1 sequence (P23977 whole entry): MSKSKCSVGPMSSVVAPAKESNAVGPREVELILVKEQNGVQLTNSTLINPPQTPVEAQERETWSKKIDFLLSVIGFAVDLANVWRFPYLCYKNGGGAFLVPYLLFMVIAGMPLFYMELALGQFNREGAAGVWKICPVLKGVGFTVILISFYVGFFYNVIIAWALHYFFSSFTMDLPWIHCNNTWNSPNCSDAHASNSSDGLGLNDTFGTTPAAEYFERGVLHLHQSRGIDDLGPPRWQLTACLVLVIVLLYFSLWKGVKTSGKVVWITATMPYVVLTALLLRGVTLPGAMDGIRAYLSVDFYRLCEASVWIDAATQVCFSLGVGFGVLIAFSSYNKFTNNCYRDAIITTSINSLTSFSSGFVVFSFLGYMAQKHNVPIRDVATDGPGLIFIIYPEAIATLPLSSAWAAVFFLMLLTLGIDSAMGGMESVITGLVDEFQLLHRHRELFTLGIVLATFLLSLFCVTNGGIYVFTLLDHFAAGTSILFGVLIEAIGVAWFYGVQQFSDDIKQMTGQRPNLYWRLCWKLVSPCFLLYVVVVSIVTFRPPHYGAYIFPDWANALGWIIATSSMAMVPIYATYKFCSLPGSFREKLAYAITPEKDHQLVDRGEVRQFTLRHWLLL

Structure (SMILES) | IC50 [1] | IC50 [2] | IC50 [3]
CO[C@H]1CC2C[C@H](OC(c3ccccc3)c3ccccc3)CC1N2C (stereo partly specified) | 139 nM | 276 nM | > 100 µM
CO[C@@H]1CC2CC(OC(c3ccc(F)cc3)c3ccc(F)cc3)CC1N2C (single isomer, unassigned) | 165 nM | 95 nM | > 0.01 µM
COCO[C@H]1CC2C[C@H](OC(c3ccccc3)c3ccc(Cl)cc3)CC1N2C (stereo partly specified) | 194 nM | 400 nM | > 100 µM
CN1C2CCCC1[C@H](OC(c1ccc(F)cc1)c1ccc(F)cc1)C2 (stereo partly specified) | 347 nM | 900 nM | > 100 µM
COCO[C@H]1CC2C[C@H](OC(c3ccc(F)cc3)c3ccc(F)cc3)CC1N2C (stereo partly specified) | 79.7 nM | 340 nM | > 100 µM
CN1C2C[C@H](OC(c3ccccc3)c3ccccc3)CC1[C@@H](O)C2 (stereo partly specified) | 149 nM | 1300 nM | > 100 µM
CN1C2C[C@H](OC(c3ccccc3)c3ccc(Cl)cc3)CC1[C@@H](O)C2 (stereo partly specified) | 39.1 nM | 600 nM | > 100 µM
CO[C@@H]1CC2CC(OC(c3ccccc3)c3ccccc3)CC1N2C (single isomer, unassigned) | 240 nM | 975 nM | > 100 µM
CN1C2C[C@H](OC(c3ccc(F)cc3)c3ccc(F)cc3)CC1[C@H](O)C2 (stereo partly specified) | 162 nM | 140 nM | > 100 µM
CO[C@@H]1CC2CC(OC(c3ccccc3)c3ccc(Cl)cc3)CC1N2C (single isomer, unassigned) | 519 nM | 750 nM | > 100 µM
CN1C2CCCC1[C@@H](OC(c1ccc(F)cc1)c1ccc(F)cc1)C2 (stereo partly specified) | 199 nM | 1130 nM | > 2 µM
CN1C2C[C@H](OC(c3ccc(F)cc3)c3ccc(F)cc3)CC1[C@@H](O)C2 (stereo partly specified) | 8.1 nM | 12 nM | 11 µM
COCO[C@@H]1CC2C[C@H](OC(c3ccc(F)cc3)c3ccc(F)cc3)CC1N2C (stereo partly specified) | 491 nM | 2500 nM | 3.5 µM
CO[C@H]1CC2C[C@H](OC(c3ccc(F)cc3)c3ccc(F)cc3)CC1N2C (stereo partly specified) | 104 nM | 25 nM | > 100 µM
CO[C@H]1CC2C[C@H](OC(c3ccccc3)c3ccc(Cl)cc3)CC1N2C (stereo partly specified) | 179 nM | 32 nM | > 100 µM
CO[C@@H]1CC2C[C@H](OC(c3ccc(F)cc3)c3ccc(F)cc3)CC1N2C (stereo partly specified) | 12.4 nM | 10 nM | 0.28 µM
COCO[C@H]1CC2C[C@H](OC(c3ccccc3)c3ccccc3)CC1N2C (stereo partly specified) | 1080 nM | 4500 nM | > 100 µM
